Assay [1] concerns Listeria monocytogenes. Nature of the assay: Antibacterial activity against Listeria monocytogenes CIP 103575 after 18 hrs by broth microdilution assay. In kind it is functional. The following applies: CIP 103575, 18 h. Summed up: (§1)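 Broth MIC testing on Gram-positive strains followed CLSI M100-S17 recommendations. […] Values are in mmol/L. Amoxicillin was the control for Listeria and Enterococcus strains and oxacillin for S. aureus strains.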

A short description of assay [2]: Surfactant property of the compound in aqueous solution assessed as critical micelle concentration or minimal hydrotropic concentration. Summed up:
(§2)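 Surface tension of aqueous solutions was measured by a rod method based on the Wilhelmy plate. Water was progressively concentrated with a stock surfactant solution at constant volume. At each concentration, readings continued until stable (SD of the last 5 values 0.2 mN/m). MHC or CMC and the plateau γsat were taken from the tension vs concentration curves.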

Assay [3] deals with Staphylococcus aureus. Nature of the assay: Antibacterial activity against Staphylococcus aureus ATCC 29213 after 18 hrs by broth microdilution assay. In kind it is functional. The settings on record: ATCC 29213, 18 h. In outline:
as §1

The test system of assay [4] is Enterococcus faecium. Nature of the assay: Antibacterial activity against […] Enterococcus faecium isolate 0151850763 after 18 hrs by broth microdilution assay. The settings on record: isolate 0151850763, 18 h. In kind it is functional. In outline:
(§3)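 Enterococcus faecium strains (reference, clinical isolates, VanA isolate) tested by MIC following CLSI recommendations (M100-S17), with amoxicillin as control. […] Values are expressed in mmol/L.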

The subject of assay [5] is Staphylococcus aureus. Nature of the assay: Antibacterial activity against methicillin-resistant Staphylococcus aureus isolate LY 1999-0053 after 18 hrs by broth microdilution assay. Format: functional. The settings on record: isolate LY 1999-0053, 18 h. In outline:
(§4)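 Staphylococcus aureus reference strains and methicillin- and daptomycin-resistant isolates tested by MIC according to CLSI guidance (M100-S17), with oxacillin as control. The endpoint is the lowest concentration with no growth in all replicates versus a negative control at 18 h. Values are reported in mmol/L.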
(In general: In broth dilution the organism is exposed to a series of concentrations in liquid medium.)

Assay [6] concerns Staphylococcus aureus. Put plainly: Antibacterial activity against daptomycin-resistant Staphylococcus aureus isolate ST 2015-0188 after 18 hrs by broth microdilution assay. In kind it is functional. The following applies: isolate ST 2015-0188, 18 h. Summed up: as §4
Assay [7] has as its system Staphylococcus aureus. Nature of the assay: Antibacterial activity against daptomycin-resistant Staphylococcus aureus isolate ST 2014-1288 after 18 hrs by broth microdilution assay. In kind it is functional. The settings on record: isolate ST 2014-1288, 18 h. Summed up:
as §4

The subject of assay [8] is Staphylococcus aureus. Put plainly: Antibacterial activity against daptomycin-resistant Staphylococcus aureus isolate ST 2015-0989 after 18 hrs by broth microdilution assay. In kind it is functional. The following applies: isolate ST 2015-0989, 18 h. In outline:
as §4

For assay [9], the system named is Staphylococcus aureus. Put plainly: Antibacterial activity against Staphylococcus aureus ATCC 25923 after 18 hrs by broth microdilution assay. In kind it is functional. The following applies: ATCC 25923, 18 h. Summed up: as §4
Assay [10] deals with Staphylococcus aureus. Nature of the assay: Antibacterial activity against methicillin-resistant Staphylococcus aureus LAC USA300 after 18 hrs by broth microdilution assay. Format: functional. Summed up:
as §4

Assay [11] relates to Enterococcus faecium. Put plainly: Antibacterial activity against Enterococcus faecium CIP 103510 after 18 hrs by broth microdilution assay. In kind it is functional. The settings on record: CIP 103510, 18 h. In outline: as §3
The test system of assay [12] is Enterococcus faecium. Put plainly: Antibacterial activity against Enterococcus faecium isolate 015205731401 after 18 hrs by broth microdilution assay. Format: functional. The settings on record: isolate 015205731401, 18 h. In outline:
as §1

The test system of assay [13] is Enterococcus faecium. Put plainly: Antibacterial activity against Enterococcus faecium isolate 015205261801 after 18 hrs by broth microdilution assay. The settings on record: isolate 015205261801, 18 h. In kind it is functional. Summed up:
as §3

Assay [14] deals with Staphylococcus aureus. Nature of the assay: Antibacterial activity against methicillin-resistant Staphylococcus aureus isolate HT 2006-1004 after 18 hrs by broth microdilution assay. Format: functional. The following applies: isolate HT 2006-1004, 18 h. In outline: as §4
Assay [15] deals with Staphylococcus aureus. Nature of the assay: Antibacterial activity against methicillin-resistant Staphylococcus aureus isolate HT 2004-0012 after 18 hrs by broth microdilution assay. In kind it is functional. The following applies: isolate HT 2004-0012, 18 h. Summed up:
as §4

Assay [16] relates to Staphylococcus aureus. Nature of the assay: Antibacterial activity against methicillin-resistant Staphylococcus aureus Mu3 after 18 hrs by broth microdilution assay. Format: functional. The settings on record: Mu3, 18 h. In outline:
as §4

Assay [17] deals with Listeria monocytogenes. Nature of the assay: Antibacterial activity against Listeria monocytogenes isolate 015170199001 after 18 hrs by broth microdilution assay. Format: functional. The following applies: isolate 015170199001, 18 h. In outline:
as §1

The subject of assay [18] is Listeria monocytogenes. Nature of the assay: Antibacterial activity against Listeria monocytogenes isolate 015181840701 after 18 hrs by broth microdilution assay. Format: functional. The following applies: isolate 015181840701, 18 h. Summed up: as §1
Assay [19] relates to Staphylococcus aureus. Put plainly: Antibacterial activity against methicillin-resistant Staphylococcus aureus isolate HT 2002-0417 after 18 hrs by broth microdilution assay. In kind it is functional. The settings on record: isolate HT 2002-0417, 18 h. Summed up: as §4
For assay [20], the system named is Listeria monocytogenes. Nature of the assay: Antibacterial activity against Listeria monocytogenes isolate 015189074801 after 18 hrs by broth microdilution assay. Format: functional. The settings on record: isolate 015189074801, 18 h. Summed up:
as §1

The test system of assay [21] is Enterococcus faecalis. Put plainly: Antibacterial activity against Enterococcus faecalis isolate 015206179901 after 18 hrs by broth microdilution assay. In kind it is functional. The following applies: isolate 015206179901, 18 h. Summed up:
as §1

The subject of assay [22] is Enterococcus faecalis. Nature of the assay: Antibacterial activity against Enterococcus faecalis ATCC 29212 after 18 hrs by broth microdilution assay. In kind it is functional. The settings on record: ATCC 29212, 18 h. Summed up:
as §1

Assay [23] is described as follows: Surfactant property of the compound in water assessed as critical micelle concentration or minimal hydrotropic concentration by platinum rod based tensiometric method. Summed up: as §2
For a further assay, the system named is Escherichia coli. Put plainly: Antibacterial activity against Escherichia coli ATCC 8739 after 18 hrs by broth microdilution assay. In kind it is functional. The following applies: ATCC 8739, 18 h.
A further assay has as its system Pseudomonas aeruginosa. Put plainly: Antibacterial activity against Pseudomonas aeruginosa ATCC 27853 after 18 hrs by broth microdilution assay. Format: functional. The following applies: ATCC 27853, 18 h.

Among the data in ChEMBL document CHEMBL4004832, “Synthesis, surfactant properties and antimicrobial activities of methyl glycopyranoside ethers” (2017) are MIC and CMC values, retold here.

Converted amounts (≈) assume the structure as drawn. Bounds are passed on as bounds.

A word on the MIC: it is the least concentration at which growth counts as inhibited. High values mean a less susceptible organism, low ones a more susceptible organism. Consider `CCCCCCCCCCCC(=O)OC[C@H]1O[C@H](OC)[C@H](O)[C@@H](O)[C@@H]1O`, for which the minimum inhibitory concentration (MIC) is 80 µM (≈ 30.1 µg/mL) in the assay on Listeria monocytogenes [1] and 320 µM (≈ 120 µg/mL) in the assay on Staphylococcus aureus [3]. Besides, the CMC in [2] was 0.052 mmol/L.
`CCCCCCCCCCCCOC[C@H]1O[C@H](OC)[C@@H](O)[C@@H](O)[C@@H]1O`: the MIC in the assay with Listeria monocytogenes [1] was found to be 90 µM (≈ 32.6 µg/mL); in the assay with Enterococcus faecium [4] it was 40 µM (≈ 14.5 µg/mL); in the assay with Staphylococcus aureus [5] it was 90 µM (≈ 32.6 µg/mL); with Staphylococcus aureus [6], 180 µM (≈ 65.3 µg/mL); in the assay with Staphylococcus aureus [7], 90 µM (≈ 32.6 µg/mL); against Staphylococcus aureus [8] it was 180 µM (≈ 65.3 µg/mL). In addition, the MIC with Staphylococcus aureus [9] is 90 µM (≈ 32.6 µg/mL); in the assay with Staphylococcus aureus [10] it was 90 µM (≈ 32.6 µg/mL); against Enterococcus faecium [11] it was 90 µM (≈ 32.6 µg/mL); with Enterococcus faecium [12], 40 µM (≈ 14.5 µg/mL); against Enterococcus faecium [13], 40 µM (≈ 14.5 µg/mL); against Staphylococcus aureus [14], 180 µM (≈ 65.3 µg/mL). The MIC against Staphylococcus aureus [15] worked out at 90 µM (≈ 32.6 µg/mL); in the assay with Staphylococcus aureus [16], 180 µM (≈ 65.3 µg/mL); with Listeria monocytogenes [17], 40 µM (≈ 14.5 µg/mL); against Listeria monocytogenes [18] it was 40 µM (≈ 14.5 µg/mL); against Staphylococcus aureus [19] it was 90 µM (≈ 32.6 µg/mL); in the assay with Staphylococcus aureus [3], 90 µM (≈ 32.6 µg/mL). The figures for the MIC in the assay with Listeria monocytogenes [20], against Enterococcus faecalis [21] and in the assay with Enterococcus faecalis [22] were 20 µM (≈ 7.25 µg/mL), 90 µM (≈ 32.6 µg/mL) and 40 µM (≈ 14.5 µg/mL), respectively.
On to `CC1(C)S[C@@H]2[C@H](NC(=O)[C@H](N)c3ccc(O)cc3)C(=O)N2[C@H]1C(=O)O` [AMOXICILLIN], for which the minimum inhibitory concentration (MIC) in the assay on Listeria monocytogenes [1] is 2 µM (≈ 0.731 µg/mL); in the assay on Enterococcus faecium [4], 500 µM (≈ 183 µg/mL); in the assay on Enterococcus faecium [11], 60 µM (≈ 21.9 µg/mL); against Enterococcus faecium [12] it was 250 µM (≈ 91.4 µg/mL); against Enterococcus faecium [13], 250 µM (≈ 91.4 µg/mL); against Listeria monocytogenes [17], 4 µM (≈ 1.46 µg/mL). Moreover, the MIC in the assay on Listeria monocytogenes [18], in the assay on Listeria monocytogenes [20], against Enterococcus faecalis [21] and in the assay on Enterococcus faecalis [22] was 2 µM (≈ 0.731 µg/mL) throughout.
`CCCCCCC[C@@H]1OC[C@H]2O[C@H](OC)[C@H](O)[C@@H](O)[C@@H]2O1`: the MIC was 2000 µM (≈ 609 µg/mL) in the assay on Listeria monocytogenes [1]; above 4000 µM against Escherichia coli; above 4000 µM in the assay on Staphylococcus aureus [3]; above 4000 µM in the assay on Pseudomonas aeruginosa; above 4000 µM in the assay with Enterococcus faecalis [22]. Besides, in [23], the CMC is 2.5 mmol/L.
In the case of `CCCCCCCCCCCCO[C@H]1[C@H](O)[C@@H](O)[C@@H](OC)O[C@@H]1CO`, the CMC in [23] was determined as 0.046 mmol/L.
In the case of `Cc1onc(-c2ccccc2)c1C(=O)N[C@@H]1C(=O)N2[C@@H]1SC(C)(C)[C@@H]2C(=O)O` [OXACILLIN], the minimal inhibitory concentration (MIC) turned out to be 160 µM (≈ 64.2 µg/mL) against Staphylococcus aureus [5]; 160 µM (≈ 64.2 µg/mL) against Staphylococcus aureus [6]; 160 µM (≈ 64.2 µg/mL) with Staphylococcus aureus [7]; 320 µM (≈ 128 µg/mL) in the assay with Staphylococcus aureus [8]; 50 µM (≈ 20.1 µg/mL) with Staphylococcus aureus [9]; 160 µM (≈ 64.2 µg/mL) against Staphylococcus aureus [10]. The MIC in the assay with Staphylococcus aureus [14] is 320 µM (≈ 128 µg/mL); with Staphylococcus aureus [15], 80 µM (≈ 32.1 µg/mL); against Staphylococcus aureus [16] it was 640 µM (≈ 257 µg/mL); in the assay with Staphylococcus aureus [19], 160 µM (≈ 64.2 µg/mL); against Staphylococcus aureus [3], 1 µM (≈ 0.401 µg/mL).
Turning to `CCCCCCCCCCCC(=O)OC[C@H]1O[C@H](O[C@H]2[C@H](O)[C@@H](O)C(O)O[C@@H]2CO)[C@H](O)[C@@H](O)[C@@H]1O` (some centres not stated), the CMC in assay [2] is 0.24 mmol/L.
As to `CCCCCCCCC[C@@H]1OC[C@H]2O[C@H](OC)[C@H](O)[C@@H](O)[C@@H]2O1`, in assay [23], the CMC turned out to be 0.15 mmol/L.
As to `CCCCCCCCCCCCO[C@H]1O[C@H](CO)C(O[C@H]2O[C@H](CO)[C@@H](O)[C@H](O)[C@H]2O)[C@H](O)[C@H]1O` (single isomer, unassigned), the CMC in [2] was 0.15 mmol/L.
Same read-out and setting: as for `CCCCCCCCCCCCO[C@@H]1O[C@H](CO)C(O[C@H]2O[C@H](CO)[C@@H](O)[C@H](O)[C@H]2O)[C@H](O)[C@H]1O` (single isomer, unassigned), the figure is 0.2 mmol/L.
In the case of `CCCCCOC[C@H]1O[C@H](OC)[C@H](O)[C@@H](O)[C@@H]1O`, the MIC in the assay on Listeria monocytogenes [1], against Escherichia coli, with Staphylococcus aureus [3], with Pseudomonas aeruginosa and against Enterococcus faecalis [22] was above 4000 µM in each case. The CMC in assay [23] is 35 mmol/L.
